# Assay results gathered from unrelated publications.
# Lines come from different studies, so protocols differ.
# Read-out: cell growth or viability
SMILES,cell line,method,concentration,time,notes,quantity,value
CCN(CC)Cc1cc(Nc2ccnc3cc(Cl)ccc23)ccc1O,SH-SY5Y,resazurin,,,,IC50,17000 nM
Nc1ccc(/C=C/C(=O)NCc2cc3cc(-c4ccc(C(=O)N5CCC(F)(F)CC5)cc4)cc(-c4ccc(F)cc4)c3o2)cn1,Pan02,CCK-8,,72 h,,IC50,1640 nM
C=CC(=O)NC1CCN(c2ncc3ncnc(Nc4ccc(Oc5ccc6c(c5)ncn6C)c(C)c4)c3n2)CC1,SNU668,,,,,EC50,34.9 nM
CC(C)(C)c1cnc(CSc2cnc(NC(=O)C3CCN(CCCCCSc4cccc5c4CN(C4CCC(=O)NC4=O)C5=O)CC3)s2)o1 (stereo not drawn),HuT78,trypan blue,0.25 µM,48 h,,viability,9.46%
C=C(F)C(=O)N1CCN(c2nc(OC[C@@H]3CCCN3C)nc3c2CCN(c2cccc4cccc(Cl)c24)C3)C[C@@H]1CC#N,Lu-99,ATP luminescence,,,3D culture,IC50,21.3 nM
CC(C)(C)c1cnc(CSc2cnc(NC(=O)C3CCN(CCCCCCCCSc4cccc5c4CN(C4CCC(=O)NC4=O)C5=O)CC3)s2)o1 (stereo not drawn),HuT78,trypan blue,0.25 µM,48 h,,viability,22.4%
C#Cc1nc(C2=C(C)C(OC(=O)C(C)(C)C)/C(=N\OC(=O)C(C)(C)C)C2)cs1 (stereo not drawn),HT-1080,,,,,CC50,73 nM
CCNCCCn1c2c(c3cc(OC)c(OC)cc3c1=O)C(=O)c1cc3c(nc1-2)OCO3,SK-N-MC,MTS,,72 h,,IC50,137 nM
Nc1ccc(/C=C/C(=O)N2CCc3c(oc4c(-c5ccc(F)cc5)cc(-c5ccc(C(=O)N6C[C@@H]7[C@H](C6)C7(F)F)nn5)cc34)C2)cn1,Pan02,CCK-8,,72 h,,IC50,300 nM
[H]/N=C(\N/C(=N/[H])Nc1ccc(Cl)cc1)NC(C)C,SH-SY5Y,resazurin,,,,IC50,> 50000 nM
O=C(C=Cc1ccccc1)Nc1cc(-c2ccnc(N3CCC(O)CC3)c2)ccn1,HCC1937,MTT,,72 h,,IC50,528 nM
CCN(CC)CCCC(C)Nc1ccnc2cc(Cl)ccc12 (stereo not drawn),SH-SY5Y,resazurin,,,,IC50,44000 nM
COc1cc2c3c(n(CCCNCCO)c(=O)c2cc1OC)-c1nc2c(cc1C3=O)OCO2,SK-N-MC,MTS,,72 h,,IC50,173 nM
O=C1C(O)=C([C@H]2CC[C@H](c3ccc(Cl)cc3)CC2)C(=O)c2ccccc21,SH-SY5Y,resazurin,,,,IC50,> 50000 nM
CC(C)c1ccccc1[C@@H]1CCCN1C1CC2(CCN(c3ccc(C(=O)NS(=O)(=O)c4ccc(NC[C@H]5CC[C@](C)(O)CC5)c([N+](=O)[O-])c4)c(Oc4cnc5[nH]ccc5c4)c3)CC2)C1,MM.1R,ATP luminescence,,48 h,,IC50,7430 nM
